STEP block = inhibitors of human striatal-enriched phosphatase STEP. 360,000 tested, 0.25% active. recombinant STEP, OMFP fluorogenic substrate, fluorescence. P54829. inhibition, % at 20 µM;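 active = inhibition at 20 µM, scaled per plate between control wells, above about 37%, limit read from the data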
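Material: STEP (striatal-enriched tyrosine phosphatase) enzyme, cell-free; Compound dosing: 20 µM single dose in 1% DMSO; Technique: fluorescence read at 480 nm ex / 540 nm em; Times: reaction 20 min, ambient temperature; Medium: 50 mM Bis-Tris pH 6.0 with 2.5 mM DTT and 0.005% Tween 20; Also added: OMFP at 25 µM.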
SUMO1 PPI mod = modulators of human SUMO1-mediated protein-protein interactions; AID 602429; 360,000 tested, 0.33% active; SUMO1 binding to a labelled peptide, TR-FRET, 1 h; inhibition, % at 20 µM; P63165; in the data active = inhibition above about 37%
Target sequence (P63165 whole entry, looked up): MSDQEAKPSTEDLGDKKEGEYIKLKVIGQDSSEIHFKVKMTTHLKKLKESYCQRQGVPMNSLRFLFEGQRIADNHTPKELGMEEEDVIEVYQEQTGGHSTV
NadD inh = inhibitors of Staphylococcus aureus NadD; inhibition, % at 20 µM; purified NadD enzyme, colorimetric absorbance read-out; AID 602399; 360,000 tested, 0.78% active; in the data active = inhibition above about 26%
LMPTP inh = LMPTP (human) inhibition. inhibition, % at 20 µM. AID 651560. 360,000 tested, 0.22% active. recombinant LMPTP-A, OMFP fluorogenic substrate, fluorescence intensity;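 active = compounds that cut the enzyme signal by at least half of the control window in the single-dose screen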
Target sequence (P24666 whole entry, looked up): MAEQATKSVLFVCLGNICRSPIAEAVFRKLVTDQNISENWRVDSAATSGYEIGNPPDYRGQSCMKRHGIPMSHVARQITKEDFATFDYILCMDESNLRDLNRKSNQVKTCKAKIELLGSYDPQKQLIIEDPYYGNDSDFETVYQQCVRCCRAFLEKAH
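Buffer or medium: Bis-Tris pH 6.0, DTT, detergent; Assay system: LMPTP-A enzyme; Quantity: 0.625 nM enzyme; Detection: endpoint fluorescence intensity; Times: 50 min dark incubation at room temperature; Controls: substrate-only low control, DMSO enzyme-plus-substrate high control; Doses: single 20 µM dose; Read-out: percent inhibition versus substrate-only and uninhibited controls; Reagent: 400 µM OMFP.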
DNMT1 inh = blocks human DNA methyltransferase DNMT1. P26358. DNMT1 molecular beacon, Hinp1I cleavage, fluorescence. inhibition (reported as % activation of signal), % at 10 µM. 360,000 tested, 0.83% active; in the data active = inhibition above about 50%
Scp-1 inhibitor = inhibitors of human Scp-1 phosphatase; Recombinant Scp1, phosphopeptide, malachite green phosphate absorbance; inhibition, % at 20 µM; Q9GZU7; 340,000 tested, 0.88% active;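 active = inhibition above about 50% at 20 µM, limit read from the data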
Target sequence (Q9GZU7 76-261 limits assumed): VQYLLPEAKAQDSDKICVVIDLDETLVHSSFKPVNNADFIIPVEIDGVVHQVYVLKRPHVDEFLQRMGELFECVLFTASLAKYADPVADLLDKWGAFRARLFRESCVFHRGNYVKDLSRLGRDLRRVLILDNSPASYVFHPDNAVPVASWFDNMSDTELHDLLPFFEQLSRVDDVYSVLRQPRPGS
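System: truncated SCP-1 phosphatase (76-261aa); medium: Tris acetate buffer pH 5.5 with MgCl2 and Tween-20; incubation: 45 min room-temperature reaction, 5 min colour, 30 min stabiliser; compound: single 20 µM dose, 1% DMSO; reagent: Phosphorylated 17-residue peptide substrate; read-out: % inhibition at 20 µM; technique: colorimetric free-phosphate detection, absorbance 630 nm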
DNMT1 inh conf = confirmation of human DNMT1 inhibitors; inhibition, % at 10 µM; 2,300 tested, 8% active; AID 602385; DNMT1 molecular beacon HinP1I cleavage, fluorescence; shares compounds with DNMT1 inh;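 active = average inhibition of at least 30% in the single-concentration confirmation test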
Beacon interf = counter-screen for DNMT1 inhibitors: spectral interference; shares compounds with DNMT1 inh; DNMT1 molecular beacon spectral interference counterscreen, fluorescence 485/520; activation (fluorescence interference), % at 10 µM; 2,300 tested, 1% active;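 active = activation of at least 30% at 10 µM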;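 note: DNMT1 catalytic domain with a HinP1I cleavage step and a FAM/dabcyl DNA beacon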
Hits are given with their value. Compounds with a hit are over-represented: about 2.4% of the library has one in this group of screens.

For CCN(C(=O)COC(=O)/C=C/c1ccco1)C1CCCCC1 the results were STEP block inactive, SUMO1 PPI mod inactive, NadD inh inactive, LMPTP inh inactive, DNMT1 inh 74.9, Scp-1 inhibitor 72.0, DNMT1 inh conf inactive and Beacon interf inactive.
Cc1ccc(NC(=O)c2noc3c2CCCCC3)cc1 was read as STEP block inactive, SUMO1 PPI mod inactive, NadD inh inactive, LMPTP inh inactive, DNMT1 inh inactive and Scp-1 inhibitor inactive.
O=C(C#Cc1ccccc1)Nc1cccc(F)c1 was read as STEP block inactive, SUMO1 PPI mod inactive, NadD inh inactive, LMPTP inh inactive, DNMT1 inh inactive and Scp-1 inhibitor inactive.
`CN(CC(=O)Nc1cccc(F)c1)C(=O)CN1c2cccc3cccc(c23)S1(=O)=O` gave STEP block inactive, SUMO1 PPI mod inactive, NadD inh inactive, LMPTP inh inactive, DNMT1 inh 52.6, Scp-1 inhibitor inactive, DNMT1 inh conf inactive and Beacon interf inactive.
For CC(C)(CO)CNC(=O)CCc1nnc(-c2ccc(-c3ccccc3)cc2)o1 the results were STEP block inactive, SUMO1 PPI mod inactive, NadD inh inactive, LMPTP inh inactive, DNMT1 inh inactive and Scp-1 inhibitor inactive.
`C[C@H](NC(=O)c1nc[nH]c1C(=O)N1CCc2ccccc2C1)C(=O)OC(C)(C)C` gave STEP block inactive, SUMO1 PPI mod inactive, NadD inh inactive, LMPTP inh inactive, DNMT1 inh inactive and Scp-1 inhibitor inactive.
Screening Cc1ccc2ncccc2c1 returned STEP block inactive, SUMO1 PPI mod inactive, NadD inh inactive, LMPTP inh inactive, DNMT1 inh inactive and Scp-1 inhibitor inactive.
CCCc1nnc(NS(=O)(=O)c2ccc(OC)cc2)s1 was read as STEP block inactive, SUMO1 PPI mod inactive, NadD inh inactive, LMPTP inh inactive, DNMT1 inh 72, Scp-1 inhibitor inactive, DNMT1 inh conf inactive and Beacon interf inactive.
For CCC(=O)N1CCN(c2nc3ccccc3s2)CC1 the results were STEP block inactive, SUMO1 PPI mod inactive, NadD inh inactive, LMPTP inh inactive, DNMT1 inh inactive and Scp-1 inhibitor inactive.
Screening Cc1ccccc1-n1c(C)cc(/C=C2/C(=N)N3C(c4ccccc4)=CSC3=NC2=O)c1C returned STEP block inactive, SUMO1 PPI mod inactive, NadD inh inactive, LMPTP inh inactive, DNMT1 inh inactive and Scp-1 inhibitor inactive.
Screening Cc1c(NC2=NC3(CCCCC3)Cc3ccccc32)c(=O)n(C)n1-c1ccccc1 returned STEP block inactive, SUMO1 PPI mod inactive, NadD inh inactive, LMPTP inh inactive, DNMT1 inh 82.7, Scp-1 inhibitor inactive, DNMT1 inh conf inactive and Beacon interf inactive.
For C/C(=N/NC(=O)c1cc(-c2cccc([N+](=O)[O-])c2)n[nH]1)c1cccc(O)c1 the results were STEP block inactive, SUMO1 PPI mod inactive, NadD inh inactive, LMPTP inh inactive, DNMT1 inh 89, Scp-1 inhibitor inactive, DNMT1 inh conf inactive and Beacon interf inactive.
`Cc1nc(NCc2cccnc2)c2c3c(sc2n1)CCCC3` gave STEP block inactive, SUMO1 PPI mod inactive, NadD inh inactive, LMPTP inh inactive, DNMT1 inh 51, Scp-1 inhibitor inactive, DNMT1 inh conf inactive and Beacon interf inactive.
For COc1ccc(O)c(C(=O)c2cnn(C(=O)c3ccc(C)cc3)c2)c1 the results were STEP block inactive, SUMO1 PPI mod inactive, NadD inh inactive, LMPTP inh inactive, DNMT1 inh 54.9, Scp-1 inhibitor inactive, DNMT1 inh conf inactive and Beacon interf inactive.
C[n+]1cccc(C(=O)[O-])c1 was read as STEP block inactive, SUMO1 PPI mod inactive, NadD inh inactive, LMPTP inh inactive, DNMT1 inh inactive and Scp-1 inhibitor inactive.
Screening O=C(CN(C(=O)Cn1nnc(-c2ccc(F)cc2)n1)C1CCCC1)NC1CCCC1 returned STEP block inactive, SUMO1 PPI mod inactive, NadD inh inactive, LMPTP inh inactive, DNMT1 inh inactive and Scp-1 inhibitor inactive.
`COc1cc(/C=C(\C#N)C(=O)NCC2CCCO2)cc(OC)c1OC` (stereo unspecified) gave STEP block inactive, SUMO1 PPI mod inactive, NadD inh inactive, LMPTP inh inactive, DNMT1 inh 57, Scp-1 inhibitor inactive, DNMT1 inh conf inactive and Beacon interf inactive.
`CC(=O)Nc1ccc(S(=O)(=O)N2CCN(C(=O)C3COc4ccccc4O3)CC2)cc1` (stereo unspecified) gave STEP block inactive, SUMO1 PPI mod inactive, NadD inh inactive, LMPTP inh inactive, DNMT1 inh inactive and Scp-1 inhibitor inactive.
O=C1C(=Cc2ccco2)CCCC1=Cc1ccco1 was read as STEP block inactive, SUMO1 PPI mod inactive, NadD inh inactive, LMPTP inh inactive, DNMT1 inh 100.1, Scp-1 inhibitor 66.5, DNMT1 inh conf inactive and Beacon interf inactive.
Screening COc1ccc(C(=O)Nc2ccc(C(=O)O)cc2NC(=O)c2ccc(OC)cc2)cc1 returned STEP block inactive, SUMO1 PPI mod inactive, NadD inh inactive, LMPTP inh inactive, DNMT1 inh inactive and Scp-1 inhibitor inactive.
For CCc1ccc(OCC(=O)Nc2ccc3c(c2)COC3=O)cc1 the results were STEP block inactive, SUMO1 PPI mod inactive, NadD inh inactive, LMPTP inh inactive, DNMT1 inh inactive and Scp-1 inhibitor inactive.
For CN(c1cccc(NC(=O)c2ccc(N(C)S(=O)(=O)c3ccccc3)cc2)c1)S(C)(=O)=O the results were STEP block inactive, SUMO1 PPI mod inactive, NadD inh inactive, LMPTP inh inactive, DNMT1 inh inactive and Scp-1 inhibitor inactive.
`CC(=O)OCCn1c2nc(=O)[nH]c(=O)c-2nc2cc(C)c(C)cc21` gave STEP block inactive, SUMO1 PPI mod inactive, NadD inh inactive, LMPTP inh inactive, DNMT1 inh 192, Scp-1 inhibitor inactive, DNMT1 inh conf 140 and Beacon interf 134.
For Cc1ccc(/C=c2\sc3nc(-c4cccs4)nn3c2=O)o1 the results were STEP block inactive, SUMO1 PPI mod inactive, NadD inh inactive, LMPTP inh inactive, DNMT1 inh 57.3, Scp-1 inhibitor inactive, DNMT1 inh conf inactive and Beacon interf inactive.
For COCC(=O)N(C)C[C@H]1N[C@@](C)(C(=O)OC)[C@H]2C(=O)N(C)C(=O)[C@@H]12 the results were STEP block inactive, SUMO1 PPI mod inactive, NadD inh inactive, LMPTP inh inactive, DNMT1 inh 86, Scp-1 inhibitor inactive, DNMT1 inh conf inactive and Beacon interf inactive.
